Experimental findings from ChEMBL document CHEMBL3046311, “Synthesis and antifungal activities of alkyl N-(1,2,3-thiadiazole-4-carbonyl) carbamates and S-alkyl N-(1,2,3-thiadiazole-4-carbonyl) carbamothioates” (2005) are described below.

The structures appear in SMILES notation.

What all share (assay type): functional
Common to all, as to settings: read-out: GI

Assay [1] deals with Alternaria kikuchiana. Nature of the assay: Fungistatic activity against Alternaria kikuchiana assessed as inhibition of mycelial growth measured at 5 ug/mL at 28 degC after 72 hr relative to control. The essentials:
(§1)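 Compounds in acetone at stock levels of 500 and 50 µg/mL; 1 mL of stock mixed into 9 mL thawed potato dextrose agar at 50 °C and poured. Solidified plates were inoculated with a 4 mm mycelial disk, inverted, and held at 28 °C for 72 h. Water served as negative control, in triplicate. Inhibition was calculated as (C−T)/C × 100% from colony radii.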

Assay [2] concerns Fusarium graminearum. As to the kind of experiment: Fungistatic activity against Fusarium graminearum assessed as inhibition of mycelial growth measured at 5 ug/mL at 28 degC after 72 hr relative to control. The essentials: (§2)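 Poisoned-food plate assay with Gibberella zeae. Compound in acetone (500 or 50 µg/mL stocks) is mixed 1:9 with molten potato dextrose agar at 50 °C and poured. Once set, plates are inoculated with a 4 mm mycelium disk, inverted, and held 72 h at 28 °C. Water is the negative control, run in triplicate. Colony radius is measured, and inhibition = (C−T)/C × 100%.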

The test system of assay [3] is Fusarium graminearum. Nature of the assay: Fungistatic activity against Fusarium graminearum assessed as inhibition of mycelial growth measured at 50 ug/mL at 28 degC after 72 hr relative to control. In short, it runs like this:
as §2

For assay [4], the system named is Alternaria kikuchiana. As to the kind of experiment: Fungistatic activity against Alternaria kikuchiana assessed as inhibition of mycelial growth measured at 50 ug/mL at 28 degC after 72 hr relative to control. In short, it runs like this: as §1

For the compound `CCCCOC(=O)NC(=O)c1csnn1`, the inhibition of growth at 5 µg/mL in the assay with Alternaria kikuchiana [1] worked out at 23%; in the assay on Fusarium graminearum [2], 6%. Moreover, the inhibition of growth at 50 µg/mL in the assay on Fusarium graminearum [3] came out at 11%; in the assay with Alternaria kikuchiana [4] it was 50%.
The like results for `CCCCCOC(=O)NC(=O)c1csnn1` were, in that order, 36%, 4%, 42% and 45%.
Regarding `CC(C)CCOC(=O)NC(=O)c1csnn1`, the values for the inhibition of growth at 5 µg/mL in the assay with Alternaria kikuchiana [1] and in the assay on Fusarium graminearum [2] were 25% and 15%, respectively. Besides, the inhibition of growth at 50 µg/mL in the assay with Fusarium graminearum [3] was found to be 100%; in the assay with Alternaria kikuchiana [4], 50%.
The like results for `CCCCCCOC(=O)NC(=O)c1csnn1` were, in that order, 54%, 23%, 92% and 90.7%.
As to `CCCCCCCOC(=O)NC(=O)c1csnn1`, the values for the inhibition of growth at 5 µg/mL in the assay with Alternaria kikuchiana [1] and in the assay with Fusarium graminearum [2] were 20% and 78%, respectively. In addition, the figures for the inhibition of growth at 50 µg/mL with Fusarium graminearum [3] and with Alternaria kikuchiana [4] were 92% and 50%, respectively.
The like results for `CCCCCCCCOC(=O)NC(=O)c1csnn1` were, in that order, 20%, 63%, 81% and 50%.
The like results for `CCCCCCCCCOC(=O)NC(=O)c1csnn1` were, in that order, 27%, 23%, 60% and 50%.
As to `CCCCCCCCCCOC(=O)NC(=O)c1csnn1`, the results for the inhibition of growth at 5 µg/mL with Alternaria kikuchiana [1] and in the assay on Fusarium graminearum [2] were 54% and 42%, respectively. Further, the results for the inhibition of growth at 50 µg/mL with Fusarium graminearum [3] and with Alternaria kikuchiana [4] were 75% and 54%, respectively.
Take `CCCCCCCCCCCOC(=O)NC(=O)c1csnn1`: the values for the inhibition of growth at 5 µg/mL in the assay with Alternaria kikuchiana [1] and in the assay on Fusarium graminearum [2] were 10% and 59%, respectively. In addition, the values for the inhibition of growth at 50 µg/mL with Fusarium graminearum [3] and with Alternaria kikuchiana [4] were 78% and 40%, respectively.
The corresponding values for `O=C(NC(=O)c1csnn1)OC1CCCCC1` are 32%, 0%, 17% and 59%.
With `CCCCCCCCCCCCCCOC(=O)NC(=O)c1csnn1`, the values for the inhibition of growth at 5 µg/mL in the assay with Alternaria kikuchiana [1] and in the assay with Fusarium graminearum [2] were 15% and 0%, respectively. Moreover, the inhibition of growth at 50 µg/mL with Fusarium graminearum [3] came to 100%; with Alternaria kikuchiana [4], 50%.
Turning to `CCCCCCCCCCCCCCCCOC(=O)NC(=O)c1csnn1`, the inhibition of growth at 5 µg/mL came to 14% in the assay on Alternaria kikuchiana [1] and 0% in the assay with Fusarium graminearum [2]. The inhibition of growth at 50 µg/mL amounted to 67% in the assay with Fusarium graminearum [3] and 27% in the assay on Alternaria kikuchiana [4].
The corresponding values for `O=C(NC(=O)c1csnn1)OCCCCCCCCCCBr` are 0%, 25%, 42% and 41%.
The corresponding values for `O=C(NC(=O)c1csnn1)OCCCCCCCCCCCCBr` are 13%, 6%, 21% and 36%.
The corresponding values for `CCCSC(=O)NC(=O)c1csnn1` are 9%, 27%, 54% and 36%.
Consider `CCCCSC(=O)NC(=O)c1csnn1`, for which the inhibition of growth at 5 µg/mL in the assay on Alternaria kikuchiana [1] turned out to be 32%; in the assay with Fusarium graminearum [2], 0%. Besides, the inhibition of growth at 50 µg/mL is 10% with Fusarium graminearum [3] and 36% in the assay on Alternaria kikuchiana [4].
`CCCCCCSC(=O)NC(=O)c1csnn1`: the inhibition of growth at 5 µg/mL with Alternaria kikuchiana [1] stood at 4%; with Fusarium graminearum [2], 25%. Further, the inhibition of growth at 50 µg/mL came out at 75% in the assay with Fusarium graminearum [3] and 27% with Alternaria kikuchiana [4].
For the compound `CCCCCCCSC(=O)NC(=O)c1csnn1`, the inhibition of growth at 5 µg/mL in the assay on Alternaria kikuchiana [1] amounted to 4%; with Fusarium graminearum [2], 12%. For the same compound, the inhibition of growth at 50 µg/mL was determined as 35% with Fusarium graminearum [3] and 32% in the assay with Alternaria kikuchiana [4].
The like results for `CCCCCCCCSC(=O)NC(=O)c1csnn1` were, in that order, 0%, 10%, 31% and 18%.
